Assay results taken from ChEMBL document CHEMBL1933017, “Synthesis and biological evaluation of some thiazolidinones as antimicrobial agents” (2012).
Converted amounts (≈) assume the structure as drawn.

Tests used:
Bacillus cereus [1] = assay: Antibacterial activity against Bacillus cereus at 100 ug/disc after 24 hrs by disc diffusion method; assay type: functional; details: read-out: DIZ
Method in brief: (§1)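 Paper disc diffusion on autoclaved Mueller-Hinton agar poured 5 mm deep. Agar was swab-inoculated with 10⁵ CFU/mL suspension (0.5 McFarland). Discs 6.25 mm across were soaked in compound solution in DMSO (3.12–100 µg/mL) and plates incubated 24 h at (37 ± 1) °C. Read-out was inhibition zone (mm). DMSO control disc; ciprofloxacin or ketoconazole reference, 100 µg/disc. Mean of three independent experiments.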

Candida albicans [2] = assay: Antifungal activity against Candida albicans at 100 ug/disc after 24 hrs by disc diffusion method; assay type: functional; details: read-out: DIZ; method in brief: as §1
Salmonella typhi [3] = assay: Antibacterial activity against Salmonella Typhi after 24 hrs by agar streak dilution method; assay type: functional, Salmonella enterica subsp. enterica serovar Typhi; details: Salmonella enterica
Method in brief: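 Agar streak dilution: DMSO stock (100 µg/mL) graded into molten sterile nutrient agar, poured 4–5 mm deep and solidified. Plates carry serial dilutions spanning 3.12–100 µg/mL. Applied ~10⁵ CFU/mL suspension, then incubated 24 h at (37 ± 1) °C. MIC read as the lowest inhibitory concentration; each value is the mean of three independent experiments.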

Staphylococcus aureus [4] = assay: Antibacterial activity against Staphylococcus aureus after 24 hrs by agar streak dilution method; assay type: functional
Method in brief: (§2)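 MIC by agar streak dilution. Graded amounts of DMSO stock (100 μg/mL) were mixed into molten sterile nutrient agar and poured 4–5 mm deep. Serial concentrations spanned 3.12–100 µg/mL. Plates were inoculated with about 10⁵ CFU/mL of bacterial suspension and incubated at (37 ± 1) °C for 24 h. Each value is the mean of three independent experiments.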

Escherichia coli [5] = assay: Antibacterial activity against Escherichia coli at 100 ug/disc after 24 hrs by disc diffusion method; assay type: functional; details: read-out: DIZ; method in brief: as §1
Aspergillus clavatus [6] = assay: Antifungal activity against Aspergillus clavatus at 100 ug/disc after 24 hrs by disc diffusion method; assay type: functional; details: read-out: DIZ; method in brief: as §1
Escherichia coli [7] = assay: Antibacterial activity against Escherichia coli after 24 hrs by agar streak dilution method; assay type: functional; method in brief: as §2
Klebsiella pneumoniae [8] = assay: Antibacterial activity against Klebsiella pneumoniae […] after 24 hrs by agar streak dilution method; assay type: functional
Pseudomonas aeruginosa [9] = assay: Antibacterial activity against Pseudomonas aeruginosa at 100 ug/disc after 24 hrs by disc diffusion method; assay type: functional; details: read-out: DIZ; method in brief: as §1
Bacillus cereus [10] = assay: Antibacterial activity against Bacillus cereus after 24 hrs by agar streak dilution method; assay type: functional; method in brief: as §2
Staphylococcus aureus [11] = assay: Antibacterial activity against Staphylococcus aureus at 100 ug/disc after 24 hrs by disc diffusion method; assay type: functional; details: read-out: DIZ; method in brief: as §1
Pseudomonas aeruginosa [12] = assay: Antibacterial activity against Pseudomonas aeruginosa […] after 24 hrs by agar streak dilution method; assay type: functional
Proteus vulgaris [13] = assay: Antibacterial activity against Proteus vulgaris after 24 hrs by agar streak dilution method; assay type: functional; method in brief: as §2
Klebsiella pneumoniae [14] = assay: Antibacterial activity against Klebsiella pneumoniae at 100 ug/disc after 24 hrs by disc diffusion method; assay type: functional; details: read-out: DIZ; method in brief: as §1
Aspergillus fumigatus [15] = assay: Antifungal activity against Aspergillus fumigatus after 48 hrs by agar streak dilution method; assay type: functional
Method in brief: (§3)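 Fungal MIC by agar streak dilution on Sabouraud dextrose agar, poured 4–5 mm deep. Compound from a DMSO stock (100 μg/mL) was incorporated at serial concentrations of 3.12–100 µg/mL. Plates were inoculated with about 10⁵ CFU/mL of suspension and incubated at (37 ± 1) °C for 48 h. Each value is the mean of three independent experiments.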

Aspergillus clavatus [16] = assay: Antifungal activity against Aspergillus clavatus after 48 hrs by agar streak dilution method; assay type: functional; method in brief: as §3
Salmonella typhi [17] = assay: Antibacterial activity against Salmonella Typhi at 100 ug/disc after 24 hrs by disc diffusion method; assay type: functional, Salmonella enterica subsp. enterica serovar Typhi; details: Salmonella enterica, read-out: DIZ
Method in brief: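 Paper disc diffusion on Mueller-Hinton agar poured 5 mm deep; 10⁵ CFU/mL suspension (0.5 McFarland) swabbed over surface. 6.25 mm filter paper discs soaked in compound in DMSO, incubated 24 h at (37 ± 1) °C; inhibition zone diameter in mm. DMSO disc as blank; ciprofloxacin 100 µg/disc as reference. Mean of three independent experiments.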

Aspergillus fumigatus [18] = assay: Antifungal activity against Aspergillus fumigatus at 100 ug/disc after 24 hrs by disc diffusion method; assay type: functional; details: read-out: DIZ; method in brief: as §1
Shigella flexneri [19] = assay: Antibacterial activity against Shigella flexneri at 100 ug/disc after 24 hrs by disc diffusion method; assay type: functional; details: read-out: DIZ; method in brief: as §1
Shigella flexneri [20] = assay: Antibacterial activity against Shigella flexneri after 24 hrs by agar streak dilution method; assay type: functional; method in brief: as §2
Aspergillus niger [21] = assay: Antifungal activity against Aspergillus niger at 100 ug/disc after 24 hrs by disc diffusion method; assay type: functional; details: read-out: DIZ; method in brief: as §1
Candida albicans [22] = assay: Antifungal activity against Candida albicans after 48 hrs by agar streak dilution method; assay type: functional; method in brief: as §3
Aspergillus niger [23] = assay: Antifungal activity against Aspergillus niger after 48 hrs by agar streak dilution method; assay type: functional; method in brief: as §3
Proteus vulgaris [24] = assay: Antibacterial activity against Proteus vulgaris at 100 ug/disc after 24 hrs by disc diffusion method; assay type: functional; details: read-out: DIZ; method in brief: as §1

SMILES	zone of inhibition at 100 µg/disc (Bacillus cereus [1])	zone of inhibition at 100 µg/disc (Candida albicans [2])	MIC (Salmonella typhi [3])	MIC (Staphylococcus aureus [4])	zone of inhibition at 100 µg/disc (Escherichia coli [5])	zone of inhibition at 100 µg/disc (Aspergillus clavatus [6])	MIC (Klebsiella pneumoniae [8])	zone of inhibition at 100 µg/disc (Pseudomonas aeruginosa [9])	MIC (Bacillus cereus [10])	zone of inhibition at 100 µg/disc (Staphylococcus aureus [11])	MIC (Pseudomonas aeruginosa [12])	MIC (Proteus vulgaris [13])	zone of inhibition at 100 µg/disc (Klebsiella pneumoniae [14])	MIC (Aspergillus fumigatus [15])	MIC (Aspergillus clavatus [16])	zone of inhibition at 100 µg/disc (Salmonella typhi [17])	zone of inhibition at 100 µg/disc (Aspergillus fumigatus [18])	zone of inhibition at 100 µg/disc (Shigella flexneri [19])	MIC (Shigella flexneri [20])	zone of inhibition at 100 µg/disc (Aspergillus niger [21])	also measured
CCN1CCN(CC2SC(c3ccc(F)cc3)N(c3ccc(Nc4nc(Oc5cc(=O)n(C)c6ccccc56)nc(N(C)C)n4)cc3)C2=O)CC1 (stereo not given)	28 mm	25 mm	6.25 µg/mL (≈ 8.8 µM)	6.25 µg/mL (≈ 8.8 µM)	28 mm	25 mm	25 µg/mL (≈ 35.2 µM)	25 mm	6.25 µg/mL (≈ 8.8 µM)	27 mm	12.5 µg/mL (≈ 17.6 µM)	25 µg/mL (≈ 35.2 µM)	25 mm	12.5 µg/mL (≈ 17.6 µM)	25 µg/mL (≈ 35.2 µM)	27 mm	28 mm	19 mm	25 µg/mL (≈ 35.2 µM)	26 mm	MIC (Escherichia coli [7]): 6.25 µg/mL (≈ 8.8 µM); MIC (Candida albicans [22]): 25 µg/mL (≈ 35.2 µM); MIC (Aspergillus niger [23]): 12.5 µg/mL (≈ 17.6 µM); zone of inhibition at 100 µg/disc (Proteus vulgaris [24]): 22 mm
CCN1CCN(CC2SC(c3cccc(F)c3)N(c3ccc(Nc4nc(Oc5cc(=O)n(C)c6ccccc56)nc(N(C)C)n4)cc3)C2=O)CC1 (stereo not given)	23 mm	25 mm	6.25 µg/mL (≈ 8.8 µM)	12.5 µg/mL (≈ 17.6 µM)	23 mm	24 mm	25 µg/mL (≈ 35.2 µM)	20 mm	6.25 µg/mL (≈ 8.8 µM)	20 mm	50 µg/mL (≈ 70.4 µM)	50 µg/mL (≈ 70.4 µM)	22 mm	50 µg/mL (≈ 70.4 µM)	50 µg/mL (≈ 70.4 µM)	24 mm	24 mm	25 mm	12.5 µg/mL (≈ 17.6 µM)	25 mm	MIC (Escherichia coli [7]): 6.25 µg/mL (≈ 8.8 µM); MIC (Candida albicans [22]): 25 µg/mL (≈ 35.2 µM); MIC (Aspergillus niger [23]): 12.5 µg/mL (≈ 17.6 µM); zone of inhibition at 100 µg/disc (Proteus vulgaris [24]): 19 mm
CCN1CCN(CC2SC(c3ccc(Cl)cc3)N(c3ccc(Nc4nc(Oc5cc(=O)n(C)c6ccccc56)nc(N(C)C)n4)cc3)C2=O)CC1 (stereo not given)	28 mm	27 mm	50 µg/mL (≈ 68.8 µM)	6.25 µg/mL (≈ 8.61 µM)	27 mm	23 mm	6.25 µg/mL (≈ 8.61 µM)	23 mm	6.25 µg/mL (≈ 8.61 µM)	26 mm	50 µg/mL (≈ 68.8 µM)	25 µg/mL (≈ 34.4 µM)	26 mm	12.5 µg/mL (≈ 17.2 µM)	12.5 µg/mL (≈ 17.2 µM)	20 mm	26 mm	26 mm	12.5 µg/mL (≈ 17.2 µM)	26 mm	MIC (Escherichia coli [7]): 12.5 µg/mL (≈ 17.2 µM); MIC (Candida albicans [22]): 12.5 µg/mL (≈ 17.2 µM); MIC (Aspergillus niger [23]): 25 µg/mL (≈ 34.4 µM); zone of inhibition at 100 µg/disc (Proteus vulgaris [24]): 25 mm
O=C(O)c1cn(C2CC2)c2cc(N3CCNCC3)c(F)cc2c1=O [CIPROFLOXACIN]	31 mm		1 µg/mL (≈ 3.02 µM)	1 µg/mL (≈ 3.02 µM)	32 mm		1 µg/mL (≈ 3.02 µM)	33 mm	1 µg/mL (≈ 3.02 µM)	30 mm	1 µg/mL (≈ 3.02 µM)	1 µg/mL (≈ 3.02 µM)	33 mm			30 mm		32 mm	≤ 3 µg/mL		zone of inhibition at 100 µg/disc (Proteus vulgaris [24]): 31 mm
CC(=O)N1CCN(c2ccc(OCC3COC(Cn4ccnc4)(c4ccc(Cl)cc4Cl)O3)cc2)CC1 (stereo not given) [KETOCONAZOLE]		33 mm				31 mm								1 µg/mL (≈ 1.88 µM)	1 µg/mL (≈ 1.88 µM)		29 mm			30 mm	MIC (Candida albicans [22]): 1 µg/mL (≈ 1.88 µM); MIC (Aspergillus niger [23]): ≤ 3 µg/mL
